Measurements reported in ChEMBL document CHEMBL4765378, “Discovery of simplified benzazole fragments derived from the marine benzosceptrin B as necroptosis inhibitors involving the receptor interacting protein Kinase-1” (Eur J Med Chem, 2020).

Experiments:
CDK9/cyclin T1 = CDK9/cyclin T1 (Homo sapiens, UniProt P50750); test: Inhibition of human recombinant CDK9/cyclin T expressed in baculovirus infected Sf9 insect cells using YSPTSPSYSPTSPSYSPTSPSKKKK as substrate by ADP-glo assay
CDK2/Cyclin A2 = CDK2/Cyclin A2 (Homo sapiens, UniProt P24941); test: Inhibition of human CDK2/cyclin A using histone H1 as substrate by ADP-glo assay; format: protein-complex assay
[1] = molecular target: Cyclin-dependent kinase 5/CDK5 activator 1 (Homo sapiens, UniProt Q00535); test: Inhibition of human recombinant CDK5/p25 expressed in bacterial expression using histone H1 as substrate by ADP-glo assay
[2] = molecular target: T1, Receptor-interacting serine/threonine-protein kinase 1 (Homo sapiens) (UniProt Q13546); test: Inhibition of RIPK1 in human FADD-deficient Jurkat I 2.1 cells assessed as protection against TNFalpha-induced necroptosis by measuring remaining viable cells at 10 uM measured after 24 hrs by MTS assay relative to TNFalpha; format: cell-based
T1 sequence (whole entry): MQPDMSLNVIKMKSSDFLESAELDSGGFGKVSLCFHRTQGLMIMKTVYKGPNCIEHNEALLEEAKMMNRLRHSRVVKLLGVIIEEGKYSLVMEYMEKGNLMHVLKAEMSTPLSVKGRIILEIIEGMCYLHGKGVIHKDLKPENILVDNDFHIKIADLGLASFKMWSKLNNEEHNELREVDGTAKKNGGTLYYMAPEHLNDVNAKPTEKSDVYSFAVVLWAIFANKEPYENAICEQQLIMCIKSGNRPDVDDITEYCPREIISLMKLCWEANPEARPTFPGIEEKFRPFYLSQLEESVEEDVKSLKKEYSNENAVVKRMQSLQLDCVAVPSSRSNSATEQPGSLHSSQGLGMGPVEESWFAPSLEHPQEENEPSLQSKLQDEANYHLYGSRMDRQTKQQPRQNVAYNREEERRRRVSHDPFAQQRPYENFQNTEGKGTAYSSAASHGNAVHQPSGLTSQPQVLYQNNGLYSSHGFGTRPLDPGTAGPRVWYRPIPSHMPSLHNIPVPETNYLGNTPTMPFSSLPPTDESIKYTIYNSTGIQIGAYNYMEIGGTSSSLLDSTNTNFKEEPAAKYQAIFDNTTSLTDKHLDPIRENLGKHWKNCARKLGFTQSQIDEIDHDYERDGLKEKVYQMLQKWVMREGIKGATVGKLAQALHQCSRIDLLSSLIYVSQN
In short: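 FADD-deficient Jurkat cells co-treated 24 h with 10 ng/ml human recombinant TNF-α and 10 μM compound; MTS viability normalized to DMSO control (100%); protection delta = viability with TNF-α plus compound minus viability with TNF-α alone (negative if toxic); n = 3.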

[3] = molecular target: Serine/threonine-protein kinase pim-1 (Homo sapiens, UniProt P11309); test: Inhibition of recombinant human PIM1 expressed in bacterial expression system using histone H1 as substrate by ADP-glo assay
[4] = Cytotoxicity against human FADD-deficient Jurkat I 2.1 cells assessed as reduction in cell viability at 10 uM measured after 24 hrs by MTS assay; format: cell-based; settings: jurkat i 2.1, 24 h
[5] = molecular target: T2, Serine/threonine-protein kinase haspin (Homo sapiens, UniProt Q8TF76); test: Inhibition of recombinant human HASPIN kinase domain (470 to 798 residues) expressed in bacterial expression system using histone H3(1-21) peptide as substrate by ADP-glo assay
T2 sequence (Q8TF76 whole entry): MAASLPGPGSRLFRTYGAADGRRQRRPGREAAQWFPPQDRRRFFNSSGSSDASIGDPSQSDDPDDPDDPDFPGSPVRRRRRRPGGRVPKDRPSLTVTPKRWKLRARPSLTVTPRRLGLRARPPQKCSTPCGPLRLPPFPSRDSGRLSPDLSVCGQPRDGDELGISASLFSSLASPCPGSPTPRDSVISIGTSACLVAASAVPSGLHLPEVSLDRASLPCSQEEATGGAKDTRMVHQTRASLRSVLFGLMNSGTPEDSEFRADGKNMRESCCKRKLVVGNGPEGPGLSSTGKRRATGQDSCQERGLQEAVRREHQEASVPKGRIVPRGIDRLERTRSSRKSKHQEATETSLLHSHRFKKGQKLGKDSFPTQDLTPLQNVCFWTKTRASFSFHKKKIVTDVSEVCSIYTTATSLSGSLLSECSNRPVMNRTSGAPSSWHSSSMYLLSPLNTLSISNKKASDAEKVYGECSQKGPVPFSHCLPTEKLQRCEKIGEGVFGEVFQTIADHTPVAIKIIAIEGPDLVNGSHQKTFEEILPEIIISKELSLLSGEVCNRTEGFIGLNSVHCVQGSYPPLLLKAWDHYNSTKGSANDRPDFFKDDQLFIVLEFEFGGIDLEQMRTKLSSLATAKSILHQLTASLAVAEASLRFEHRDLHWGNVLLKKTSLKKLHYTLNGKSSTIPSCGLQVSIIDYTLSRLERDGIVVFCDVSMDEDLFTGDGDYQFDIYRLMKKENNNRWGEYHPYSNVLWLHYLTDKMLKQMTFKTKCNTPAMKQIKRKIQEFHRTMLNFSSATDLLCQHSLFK

[6] = molecular target: T1, Receptor-interacting serine/threonine-protein kinase 1 (Homo sapiens); test: (§1) Inhibition of recombinant human RIPK1 kinase domain (8 to 322 residues) using myelin basic protein as substrate measured after 120 mins by [gamma-32P]ATP based scintillation counting method
[7] = molecular target: T3, Receptor-interacting serine/threonine-protein kinase 1 (Homo sapiens, UniProt Q13546); test: as §1
T3 sequence (Q13546 whole entry): T1 sequence (whole entry)

[8] = molecular target: Dual specificity tyrosine-phosphorylation-regulated kinase 1A (Rattus norvegicus, UniProt Q63470); test: Inhibition of recombinant rat DYRK1A kinase domain (1 to 499 residues) expressed in bacterial expression system using KKISGRLSPIMTEQ as substrate by ADP-glo assay
Aurora kinase B = Aurora kinase B (Homo sapiens, UniProt Q96GD4); test: Inhibition of recombinant human AURKB expressed in baculovirus infected Sf9 insect cells using myelin basic protein as substrate by ADP-Glo assay
[9] = molecular target: Dual specificity protein kinase CLK1 (Mus musculus, UniProt P22518); test: Inhibition of mouse recombinant CLK1 expressed in bacterial expression system using GRSRSRSRSRSR as substrate by ADP-glo assay
Dual specificity protein kinase CLK1, sequence (P22518 whole entry): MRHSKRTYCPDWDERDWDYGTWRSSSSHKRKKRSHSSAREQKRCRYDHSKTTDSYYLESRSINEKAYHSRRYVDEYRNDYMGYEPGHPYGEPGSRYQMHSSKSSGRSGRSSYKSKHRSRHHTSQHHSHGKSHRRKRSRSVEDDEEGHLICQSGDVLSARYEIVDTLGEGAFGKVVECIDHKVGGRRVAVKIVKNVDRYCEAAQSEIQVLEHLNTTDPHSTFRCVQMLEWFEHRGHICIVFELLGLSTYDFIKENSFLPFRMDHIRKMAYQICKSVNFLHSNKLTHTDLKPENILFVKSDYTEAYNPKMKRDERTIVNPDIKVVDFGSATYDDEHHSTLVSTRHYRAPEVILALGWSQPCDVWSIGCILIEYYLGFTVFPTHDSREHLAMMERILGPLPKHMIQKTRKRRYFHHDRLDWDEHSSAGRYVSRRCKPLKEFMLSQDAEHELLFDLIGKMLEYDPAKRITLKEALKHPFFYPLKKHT

Aurora kinase B, sequence (Q96GD4 whole entry): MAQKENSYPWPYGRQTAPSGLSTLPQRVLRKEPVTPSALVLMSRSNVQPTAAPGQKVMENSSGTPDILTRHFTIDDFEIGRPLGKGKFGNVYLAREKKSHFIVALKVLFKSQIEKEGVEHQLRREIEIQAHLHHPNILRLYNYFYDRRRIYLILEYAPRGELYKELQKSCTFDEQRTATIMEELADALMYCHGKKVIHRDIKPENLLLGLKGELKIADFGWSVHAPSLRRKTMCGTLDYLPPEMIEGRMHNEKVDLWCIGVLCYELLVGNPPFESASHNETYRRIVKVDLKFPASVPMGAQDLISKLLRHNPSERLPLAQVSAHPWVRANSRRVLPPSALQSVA
Cyclin-dependent kinase 5/CDK5 activator 1, sequence (Q00535 whole entry): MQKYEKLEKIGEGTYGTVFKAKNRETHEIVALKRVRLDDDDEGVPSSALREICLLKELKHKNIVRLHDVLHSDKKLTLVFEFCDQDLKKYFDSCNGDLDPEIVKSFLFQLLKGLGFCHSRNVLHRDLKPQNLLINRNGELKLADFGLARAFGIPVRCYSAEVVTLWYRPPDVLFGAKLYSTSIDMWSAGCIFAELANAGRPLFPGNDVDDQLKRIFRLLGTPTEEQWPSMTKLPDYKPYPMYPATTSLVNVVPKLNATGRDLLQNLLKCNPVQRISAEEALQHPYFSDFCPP
Cyclin-dependent kinase 5/CDK5 activator 1, sequence (Q15078 whole entry, further chain): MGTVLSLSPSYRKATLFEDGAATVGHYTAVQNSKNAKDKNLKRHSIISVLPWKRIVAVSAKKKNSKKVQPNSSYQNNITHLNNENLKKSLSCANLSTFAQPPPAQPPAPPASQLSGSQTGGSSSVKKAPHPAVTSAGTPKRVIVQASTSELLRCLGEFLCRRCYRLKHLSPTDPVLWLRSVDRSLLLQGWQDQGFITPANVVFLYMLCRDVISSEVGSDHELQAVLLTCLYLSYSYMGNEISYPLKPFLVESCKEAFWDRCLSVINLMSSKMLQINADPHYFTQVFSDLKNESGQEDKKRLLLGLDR
Serine/threonine-protein kinase pim-1, sequence (P11309 whole entry): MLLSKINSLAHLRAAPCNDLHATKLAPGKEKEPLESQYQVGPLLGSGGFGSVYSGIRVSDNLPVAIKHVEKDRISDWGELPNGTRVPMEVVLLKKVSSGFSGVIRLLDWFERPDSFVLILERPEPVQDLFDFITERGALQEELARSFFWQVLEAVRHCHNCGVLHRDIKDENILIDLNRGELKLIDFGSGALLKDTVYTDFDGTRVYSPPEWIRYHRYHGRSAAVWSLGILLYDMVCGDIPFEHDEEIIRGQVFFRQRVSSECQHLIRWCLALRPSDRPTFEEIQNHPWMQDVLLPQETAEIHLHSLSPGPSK
CDK9/cyclin T1, sequence (O60563 whole entry): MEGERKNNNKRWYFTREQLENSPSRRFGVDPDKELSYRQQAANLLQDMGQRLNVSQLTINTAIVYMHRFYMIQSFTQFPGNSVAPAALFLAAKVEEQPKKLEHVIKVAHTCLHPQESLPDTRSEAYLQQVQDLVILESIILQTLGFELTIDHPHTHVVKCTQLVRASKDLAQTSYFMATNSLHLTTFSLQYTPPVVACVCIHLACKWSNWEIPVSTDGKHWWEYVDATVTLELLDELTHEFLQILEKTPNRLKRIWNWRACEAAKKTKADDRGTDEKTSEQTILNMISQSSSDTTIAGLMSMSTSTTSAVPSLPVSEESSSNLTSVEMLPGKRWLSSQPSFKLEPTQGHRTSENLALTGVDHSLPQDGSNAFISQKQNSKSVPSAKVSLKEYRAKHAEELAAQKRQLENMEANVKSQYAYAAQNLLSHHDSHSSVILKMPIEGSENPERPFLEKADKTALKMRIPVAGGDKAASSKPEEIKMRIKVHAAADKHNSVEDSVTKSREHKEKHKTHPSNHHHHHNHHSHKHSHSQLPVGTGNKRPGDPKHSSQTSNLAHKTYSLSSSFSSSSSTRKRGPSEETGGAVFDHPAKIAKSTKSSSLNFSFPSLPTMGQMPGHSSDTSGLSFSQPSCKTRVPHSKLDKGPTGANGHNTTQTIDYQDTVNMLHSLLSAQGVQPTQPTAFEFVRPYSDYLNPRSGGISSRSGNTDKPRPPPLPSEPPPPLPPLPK
CDK9/cyclin T1, sequence (P50750 whole entry): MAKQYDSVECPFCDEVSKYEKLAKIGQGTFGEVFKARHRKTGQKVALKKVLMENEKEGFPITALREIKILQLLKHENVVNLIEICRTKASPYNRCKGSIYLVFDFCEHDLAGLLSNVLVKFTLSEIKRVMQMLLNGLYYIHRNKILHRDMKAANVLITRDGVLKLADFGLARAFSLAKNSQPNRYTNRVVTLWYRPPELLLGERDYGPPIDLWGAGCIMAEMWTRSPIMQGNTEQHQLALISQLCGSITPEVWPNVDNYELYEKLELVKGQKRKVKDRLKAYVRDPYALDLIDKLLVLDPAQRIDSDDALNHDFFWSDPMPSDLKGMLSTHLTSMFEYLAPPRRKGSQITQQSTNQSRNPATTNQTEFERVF

SMILES	IC50 (CDK9/cyclin T1) [µM]	IC50 (CDK2/Cyclin A2) [µM]	IC50 [1] [µM]	Activity [2] [%]	IC50 [3] [µM]	Activity [4]	IC50 [5] [µM]	inhibition [6]	IC50 [7] [µM]	IC50 [8] [µM]	IC50 (Aurora kinase B) [µM]	IC50 [9] [µM]
CCCCNc1nc2cc([N+](=O)[O-])ccc2s1	> 10	> 10	> 10	56.1	> 10	Non-Toxic	> 10	Dose-dependent effect	2.89	2.21	> 10	> 10
CCCCNc1nc2ccc([N+](=O)[O-])cc2[nH]1	0.48	> 10	> 10	56.9	> 10	Non-Toxic	> 10	Dose-dependent effect	12.1	1.8	> 10	0.8
